Laboratory results: ChEMBL document CHEMBL4715714, “Design, synthesis and biological evaluation of thiosemicarbazones, hydrazinobenzothiazoles and arylhydrazones as anticancer agents with a potential to overcome multidrug resistance” (Eur J Med Chem, 2016)
The source made the active and inactive calls. The calls are words filed in the database; no cut-off is given here.

Experiments:
MES-SA/Dx5 [1] = test: Cytotoxicity against human MES-SA/DX5 cells transfected with mCherry fluorescent protein assessed as inhibition of cell proliferation incubated for 72 hrs by fluorescent assay; format: functional, cell-based
Procedure, shortened: (§1)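 MES-SA and MES-SA/Dx5 cells were made to stably express mCherry by lentiviral transduction. Cells were seeded at 5000 (96-well) or 2500 (384-well) per well, allowed to attach 24 h, then treated with compound dilutions for 72 h. Viability was read as fluorescence, excitation 585 nm, emission 610 nm.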

MES-SA [2] = test: Cytotoxicity against human MES-SA cells transfected with mCherry fluorescent protein assessed as inhibition of cell proliferation incubated for 72 hrs by fluorescent assay; format: functional, cell-based; procedure, shortened: as §1
MES-SA [3] = test: Cytotoxicity against human MES-SA cells assessed as inhibition of cell proliferation incubated for 72 hrs by MTT assay; format: functional, cell-based
Procedure, shortened: (§2)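 Cells were seeded (10000/well for A2780, 5000/well for MES-SA/Dx5 and KB-3-1/V1) and left to attach 12 h, then exposed to compound for 72 h. Medium was removed, and MTT (0.83 mg/mL) was added for 1 h at 37 °C. Cells were lysed in DMSO and absorbance read at 540 nm. Signal was corrected for unstained lysate background, normalized to untreated cells, and IC50 taken from a sigmoidal dose-response fit.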

MES-SA/Dx5 [4] = test: Cytotoxicity against human MES-SA/DX5 cells assessed as inhibition of cell proliferation incubated for 72 hrs by MTT assay; format: functional, cell-based; conditions: for IC50: MES-SA/Dx5, 72 h; procedure, shortened: as §2
KB 3-1 = test: Cytotoxicity against human KB-3-1 cells assessed as inhibition of cell proliferation incubated for 72 hrs by MTT assay; format: functional, cell-based; conditions: KB 3-1, 72 h; procedure, shortened: as §2
[5] = Cytotoxicity against human A2780adr cells assessed as inhibition of cell proliferation incubated for 72 hrs by MTT assay; format: functional, cell-based; conditions: A2780 ADR; procedure, shortened: as §2
A2780 = test: Cytotoxicity against human A2780 cells assessed as inhibition of cell proliferation incubated for 72 hrs by MTT assay; format: functional, cell-based; conditions: A2780, 72 h; procedure, shortened: as §2
KB-V1 = test: Cytotoxicity against human KB-V1 cells assessed as inhibition of cell proliferation incubated for 72 hrs by MTT assay; format: functional, cell-based; conditions: KB-V1, 72 h; procedure, shortened: as §2
[6] = Selectivity ratio of IC50 for human MES-SA cells transfected with mCherry to IC50 for human MES-SA/DX5 cells transfected with mCherry incubated for 72 hrs by fluorescent assay; format: functional
MES-SA/Dx5 [7] = test: Cytotoxicity against human MES-SA/DX5 cells transfected with mCherry fluorescent protein incubated for 72 hrs in presence of efflux pump inhibitor, Tariquidar by fluorescence assay; format: functional, cell-based
Procedure, shortened: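 The mCherry-expressing cells (lentiviral) were seeded at 5000 or 2500 per well, attached for 24 h, and exposed 72 h to compounds with Tariquidar coadministered. Live-cell signal was fluorescence at 585 nm excitation and 610 nm emission.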

[8] = Selectivity ratio of IC50 for human MES-SA cells to IC50 for human MES-SA/DX5 cells incubated for 72 hrs by MTT assay; format: functional
Procedure, shortened: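 The selectivity ratio is the IC50 in P-gp-negative parental cells divided by the IC50 in the P-gp-positive resistant partner.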

MES-SA/Dx5 [9] = test: Cytotoxicity against human MES-SA/DX5 cells incubated for 72 hrs in presence of efflux pump inhibitor, Tariquidar by MTT assay; format: functional, cell-based
Procedure, shortened: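 Run as the 72 h MTT viability readout (12 h attachment, MTT 0.83 mg/mL for 1 h, DMSO lysis, A540), with the P-gp inhibitor Tariquidar at 1 µM co-present. IC50 came from sigmoidal fits of 2 to 4 independent experiments.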

[10] = Homo sapiens, MES-SA/Dx5, 72 h, read-out: IC50
[11] = Homo sapiens, MES-SA/Dx5, 72 h, read-out: pIC50 (converted)
[12] = Homo sapiens, MES-SA, 72 h, read-out: IC50
[13] = Homo sapiens, MES-SA, 72 h, read-out: pIC50 (converted)

FC(F)(F)c1ccccc1NC(=S)N/N=C/c1ccccn1
IC50 (MES-SA/Dx5 [1]; [10]): 160 nM
IC50 (MES-SA/Dx5 [1]; [11]): 138 nM
IC50 (MES-SA [2]; [12]): 130 nM
IC50 (MES-SA [2]; [13]): 120 nM

C/C(=N\NC(=S)Nc1ccccc1C(F)(F)F)c1ccccn1
IC50 (MES-SA/Dx5 [1]; [10]): 161 nM
IC50 (MES-SA/Dx5 [1]; [11]): 141 nM
IC50 (MES-SA [2]; [12]): 33 nM
IC50 (MES-SA [2]; [13]): 32.4 nM

CCc1ccc(/C=N/NC(=S)Nc2ccc(OC)cc2)nc1
IC50 (MES-SA [3]; read-out: IC50): 420 nM
IC50 (MES-SA [3]; read-out: pIC50 (converted)): 417 nM
IC50 (MES-SA/Dx5 [1]; [10]): 56 nM
IC50 (MES-SA/Dx5 [4]; read-out: IC50): 72 nM
IC50 (MES-SA/Dx5 [4]; read-out: pIC50 (converted)): 63.1 nM
IC50 (MES-SA [2]; [12]): 96 nM

Oc1ccccc1/C=N/NC(=S)Nc1cccc(C(F)(F)F)c1
IC50 (MES-SA/Dx5 [1]; [10]): 4080 nM
IC50 (MES-SA [2]; [12]): 5070 nM

O=[N+]([O-])c1ccc(NC(=S)N/N=C/c2ccccn2)cc1
IC50 (KB 3-1; read-out: IC50): 1050 nM
IC50 (KB 3-1; read-out: pIC50 (converted)): 1020 nM
IC50 (MES-SA [3]; read-out: IC50): 2700 nM
IC50 (MES-SA [3]; read-out: pIC50 (converted)): 2570 nM
IC50 ([5]; read-out: IC50): 1370 nM
IC50 ([5]; read-out: pIC50 (converted)): 1350 nM
IC50 (A2780; read-out: IC50): 670 nM
IC50 (A2780; read-out: pIC50 (converted)): 617 nM
IC50 (MES-SA/Dx5 [1]; [10]): 2740 nM
IC50 (MES-SA/Dx5 [1]; [11]): 2750 nM
IC50 (MES-SA/Dx5 [4]; read-out: IC50): 1830 nM
IC50 (MES-SA/Dx5 [4]; read-out: pIC50 (converted)): 1780 nM
IC50 (MES-SA [2]; [12]): 2740 nM
IC50 (MES-SA [2]; [13]): 2690 nM
IC50 (KB-V1; read-out: IC50): 1990 nM
IC50 (KB-V1; read-out: pIC50 (converted)): 1780 nM

C/C(=N\Nc1ccccn1)c1ccc2ccccc2n1
IC50 (MES-SA/Dx5 [1]; [10]): 380 nM
IC50 (MES-SA/Dx5 [1]; [11]): 347 nM
IC50 (MES-SA [2]; [12]): 480 nM
IC50 (MES-SA [2]; [13]): 479 nM

COc1ccc(NC(=S)N/N=C/c2ccccc2O)cc1
IC50 (KB 3-1; read-out: IC50): 5020 nM
IC50 (KB 3-1; read-out: pIC50 (converted)): 5010 nM
IC50 (MES-SA [3]; read-out: IC50): 3910 nM
IC50 (MES-SA [3]; read-out: pIC50 (converted)): 3800 nM
IC50 ([5]; read-out: IC50): 6950 nM
IC50 ([5]; read-out: pIC50 (converted)): 6920 nM
IC50 (A2780; read-out: IC50): 5470 nM
IC50 (A2780; read-out: pIC50 (converted)): 5370 nM
IC50 (MES-SA/Dx5 [1]; [10]): 1850 nM
IC50 (MES-SA/Dx5 [4]; read-out: IC50): 3500 nM
IC50 (MES-SA/Dx5 [4]; read-out: pIC50 (converted)): 3470 nM
IC50 (MES-SA [2]; [12]): 2670 nM
IC50 (KB-V1; read-out: IC50): 4870 nM
IC50 (KB-V1; read-out: pIC50 (converted)): 5010 nM

O=C1Nc2ccccc2/C1=N/Nc1nc2ccccc2s1
pIC50 (MES-SA [3]): inactive
pIC50 (MES-SA/Dx5 [4]): inactive
IC50 (MES-SA [2]; mes-sa): Not Active

C/C(=N\Nc1ccccn1)c1ccccn1
IC50 (MES-SA/Dx5 [1]; [10]): 59 nM
IC50 (MES-SA/Dx5 [1]; [11]): 58.9 nM
IC50 (MES-SA [2]; [12]): 102 nM
IC50 (MES-SA [2]; [13]): 77.6 nM

COc1ccc(O)c(/C(C)=N/Nc2nc3ccccc3s2)c1
Ratio IC50 [6]: 4.71
IC50 (MES-SA/Dx5 [1]; [10]): 15400 nM
IC50 (MES-SA/Dx5 [1]; [11]): 14100 nM
IC50 (MES-SA [2]; [12]): 50700 nM
IC50 (MES-SA [2]; [13]): 50100 nM
Activity (MES-SA/Dx5 [7]): Active

CCc1ccc(/C=N/Nc2nc3ccccc3s2)nc1
IC50 (KB 3-1; read-out: IC50): 610 nM
IC50 (KB 3-1; read-out: pIC50 (converted)): 933 nM
IC50 (MES-SA [3]; read-out: IC50): 3240 nM
IC50 (MES-SA [3]; read-out: pIC50 (converted)): 3160 nM
Ratio IC50 [8]: 1.68
IC50 ([5]; read-out: IC50): 620 nM
IC50 ([5]; read-out: pIC50 (converted)): 589 nM
IC50 (A2780; read-out: IC50): 810 nM
IC50 (A2780; read-out: pIC50 (converted)): 813 nM
IC50 (MES-SA/Dx5 [1]; [10]): 3830 nM
IC50 (MES-SA/Dx5 [1]; [11]): 3550 nM
IC50 (MES-SA/Dx5 [4]; read-out: IC50): 1850 nM
IC50 (MES-SA/Dx5 [4]; read-out: pIC50 (converted)): 1860 nM
IC50 (MES-SA [2]; [12]): 4260 nM
IC50 (MES-SA [2]; [13]): 4270 nM
IC50 (KB-V1; read-out: IC50): 1140 nM
IC50 (KB-V1; read-out: pIC50 (converted)): 1150 nM

COc1ccc(O)c(/C=N/Nc2nc3ccccc3s2)c1
IC50 (MES-SA/Dx5 [1]; [10]): 11600 nM
IC50 (MES-SA/Dx5 [1]; [11]): 9330 nM
IC50 (MES-SA [2]; [12]): 14900 nM
IC50 (MES-SA [2]; [13]): 13200 nM

S=C(N/N=C/c1ccccn1)Nc1ccccc1
IC50 (MES-SA/Dx5 [1]; [10]): 580 nM
IC50 (MES-SA/Dx5 [1]; [11]): 562 nM
IC50 (MES-SA [2]; [12]): 720 nM
IC50 (MES-SA [2]; [13]): 692 nM

Oc1ccccc1/C=N/NC(=S)Nc1ccccc1
Ratio IC50 [6]: 2.23
IC50 (MES-SA/Dx5 [1]; [10]): 6450 nM
IC50 (MES-SA/Dx5 [1]; [11]): 4790 nM
IC50 (MES-SA [2]; [12]): 14000 nM
IC50 (MES-SA [2]; [13]): 11500 nM
Activity (MES-SA/Dx5 [7]): Active

FC(F)(F)c1cccc(NC(=S)N/N=C/c2ccccn2)c1
IC50 (MES-SA/Dx5 [1]; [10]): 720 nM
IC50 (MES-SA/Dx5 [1]; [11]): 692 nM
IC50 (MES-SA [2]; [12]): 850 nM
IC50 (MES-SA [2]; [13]): 832 nM

COc1ccccc1/C=N/Nc1nc2ccccc2s1
pIC50 (MES-SA/Dx5 [1]): inactive
IC50 (MES-SA/Dx5 [1]; mes-sa/dx5): Not Active
pIC50 (MES-SA [2]): inactive
IC50 (MES-SA [2]; mes-sa): Not Active

COc1ccc(NC(=S)N/N=C(\C)c2ccccc2N)cc1
IC50 (KB 3-1; read-out: IC50): 20600 nM
IC50 (KB 3-1; read-out: pIC50 (converted)): 20400 nM
IC50 (MES-SA [3]; read-out: IC50): 10700 nM
IC50 (MES-SA [3]; read-out: pIC50 (converted)): 10500 nM
IC50 ([5]; read-out: IC50): 4870 nM
IC50 ([5]; read-out: pIC50 (converted)): 4900 nM
IC50 (A2780; read-out: IC50): 4350 nM
IC50 (A2780; read-out: pIC50 (converted)): 4270 nM
IC50 (MES-SA/Dx5 [1]; [10]): 17700 nM
IC50 (MES-SA/Dx5 [4]; read-out: IC50): 8020 nM
IC50 (MES-SA/Dx5 [4]; read-out: pIC50 (converted)): 7940 nM
IC50 (MES-SA [2]; [12]): 18500 nM
IC50 (KB-V1; read-out: IC50): 22300 nM
IC50 (KB-V1; read-out: pIC50 (converted)): 22400 nM

NC(=S)N/N=C/c1ncccc1N [TRIAPINE]
Activity (MES-SA/Dx5 [9]): Active
IC50 (MES-SA/Dx5 [1]; [10]): 2520 nM
IC50 (MES-SA [2]; [12]): 1300 nM
